ChEMBL document CHEMBL1128444 (J Med Chem, 1995)

Columns and labels:
[1] = molecular target: T1, Sodium-dependent dopamine transporter (Rattus norvegicus, UniProt P23977); test: Inhibition of [3H]DA uptake by rat striatal dopamine transporter
In short: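 Rat striatal crude synaptosomes were prepared from male Sprague–Dawley rats by 0.32 M sucrose homogenisation and centrifugation at 800g then 2000g. Each tube held 1.5 mg tissue, 0.5 nM [3H]dopamine and 10 μM pargyline in Krebs phosphate buffer, pH 7.4, with dextrose and ascorbate. Incubation was 3 min at 30 °C, followed by filtration and scintillation counting. Nonspecific uptake was defined with 1 μM mazindol. Three or four experiments were run in triplicate, and Ki was derived by Cheng–Prusoff.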

[2] = molecular target: T2, Sodium-dependent serotonin transporter (Rattus norvegicus, UniProt P31652); test: Inhibition of [3H]- 5-HT uptake in Serotonin transporter using serotonin uptake assay in rat midbrain tissue; type: tissue-based
T2 sequence (P31652 whole entry): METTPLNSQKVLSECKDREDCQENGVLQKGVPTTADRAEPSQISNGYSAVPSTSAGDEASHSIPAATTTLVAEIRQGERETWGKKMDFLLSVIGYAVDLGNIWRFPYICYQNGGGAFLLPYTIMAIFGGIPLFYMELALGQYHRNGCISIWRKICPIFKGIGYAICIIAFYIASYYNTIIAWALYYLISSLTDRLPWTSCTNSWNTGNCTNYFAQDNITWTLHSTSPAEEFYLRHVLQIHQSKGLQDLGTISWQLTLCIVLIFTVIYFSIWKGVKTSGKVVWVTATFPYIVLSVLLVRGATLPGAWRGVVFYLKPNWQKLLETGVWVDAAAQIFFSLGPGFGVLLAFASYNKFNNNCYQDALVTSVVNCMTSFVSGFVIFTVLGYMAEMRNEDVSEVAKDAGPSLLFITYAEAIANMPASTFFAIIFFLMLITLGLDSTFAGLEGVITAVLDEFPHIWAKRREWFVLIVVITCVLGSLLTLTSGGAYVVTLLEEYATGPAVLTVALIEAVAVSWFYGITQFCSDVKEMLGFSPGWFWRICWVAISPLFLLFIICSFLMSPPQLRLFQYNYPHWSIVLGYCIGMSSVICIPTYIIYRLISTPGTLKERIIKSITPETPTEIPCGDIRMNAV
In short: (§1)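 Rat midbrain synaptosomes were used at 1 mg/mL tissue with 5 nM final [3H]serotonin and 10 μM pargyline in Krebs phosphate buffer, pH 7.4. Incubation was 3 min at 30 °C, followed by filtration and scintillation counting. Nonspecific uptake was defined with 1 μM citalopram. Three or four experiments were run in triplicate, and Ki was derived by Cheng–Prusoff.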

[3] = molecular target: T1, Sodium-dependent dopamine transporter; test: Binding affinity at the Dopamine transporter in rat striata by inhibition of 0.5 nM [3H]WIN-35428 binding
[4] = molecular target: T3, Norepinephrine transporter (Rattus norvegicus, UniProt Q9WTR4); test: Binding affinity at the Norepinephrine transporter in rat frontal cortex by inhibition of 0.5 nM [3H]nisoxetine binding; type: tissue-based
T3 sequence (Q9WTR4 whole entry): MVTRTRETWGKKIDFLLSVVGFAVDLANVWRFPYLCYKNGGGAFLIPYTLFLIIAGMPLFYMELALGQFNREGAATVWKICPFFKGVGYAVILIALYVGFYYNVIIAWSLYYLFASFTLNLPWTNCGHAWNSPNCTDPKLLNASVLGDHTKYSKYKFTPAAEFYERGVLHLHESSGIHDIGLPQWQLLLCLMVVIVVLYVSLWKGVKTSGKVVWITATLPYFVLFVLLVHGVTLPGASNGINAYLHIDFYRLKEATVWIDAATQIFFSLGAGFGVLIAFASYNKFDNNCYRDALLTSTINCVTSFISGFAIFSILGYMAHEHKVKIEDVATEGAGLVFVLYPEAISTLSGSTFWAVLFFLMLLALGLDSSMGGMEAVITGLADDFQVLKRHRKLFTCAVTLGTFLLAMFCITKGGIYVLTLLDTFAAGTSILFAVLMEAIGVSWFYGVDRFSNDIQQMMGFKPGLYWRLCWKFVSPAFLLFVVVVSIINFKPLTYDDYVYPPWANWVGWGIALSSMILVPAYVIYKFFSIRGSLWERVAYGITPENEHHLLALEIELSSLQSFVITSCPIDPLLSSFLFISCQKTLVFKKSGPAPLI

[5] = molecular target: T2, Sodium-dependent serotonin transporter; test: Binding affinity at the Serotonin transporter in rat midbrain by inhibition of 0.5 nM [3H]-paroxetine binding; type: tissue-based
[6] = molecular target: Monoamine transporters; Norepininephrine & dopamine (Rattus norvegicus) (UniProt P23977+Q9WTR4); test: Ratio of IC50 value against NE to that of DA transporters; type: protein assay
In short: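 Competition binding against 0.5 nM [3H]WIN 35,428 (DA transporter) or 0.5 nM [3H]nisoxetine (NE transporter). The IC50 is the mean ± standard error of three or four experiments, each run in triplicate. Selectivity ratios are NE/DA or 5-HT/DA quotients of the IC50 values.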

[7] = molecular target: T4, Monoamine transporters; serotonin & dopamine (Rattus norvegicus) (UniProt P31652+P23977); test: Ratio of IC50 value against 5-HT to that of DA transporters; type: protein assay
T4 sequence (P23977 whole entry, looked up): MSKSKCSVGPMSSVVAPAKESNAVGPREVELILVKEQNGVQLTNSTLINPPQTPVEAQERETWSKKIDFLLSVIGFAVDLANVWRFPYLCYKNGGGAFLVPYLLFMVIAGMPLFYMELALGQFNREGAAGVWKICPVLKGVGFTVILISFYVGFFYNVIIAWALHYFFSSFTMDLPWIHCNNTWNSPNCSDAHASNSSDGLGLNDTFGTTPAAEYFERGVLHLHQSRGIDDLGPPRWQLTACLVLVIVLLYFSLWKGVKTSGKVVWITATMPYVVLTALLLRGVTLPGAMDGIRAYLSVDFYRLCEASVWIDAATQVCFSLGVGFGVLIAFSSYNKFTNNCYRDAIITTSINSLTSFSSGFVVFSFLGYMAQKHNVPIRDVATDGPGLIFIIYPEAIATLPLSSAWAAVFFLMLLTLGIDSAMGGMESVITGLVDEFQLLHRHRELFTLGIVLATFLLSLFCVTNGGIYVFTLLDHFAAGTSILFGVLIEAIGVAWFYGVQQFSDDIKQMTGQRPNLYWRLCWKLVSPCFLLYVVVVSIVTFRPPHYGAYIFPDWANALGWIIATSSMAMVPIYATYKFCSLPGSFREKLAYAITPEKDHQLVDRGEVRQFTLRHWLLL
T4 sequence (P31652 whole entry, looked up): as the sequence (P31652 whole entry) above

[8] = molecular target: T3, Norepinephrine transporter; test: Inhibition of [3H]NE uptake by rat frontal cortex Norepinephrine transporter; type: tissue-based
In short: as §1, with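 “Rat frontal cortex” for “Rat midbrain”, “at 10” for “at 1”, “final [3H]norepinephrine” for “final [3H]serotonin”, “μM desipramine.” for “μM citalopram.”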

[9] = molecular target: T4, Monoamine transporters; serotonin & dopamine (Rattus norvegicus); test: Ratio of IC50 value against Serotonin transporter to that of dopamine transporter; type: protein assay
[10] = molecular target: T2, Sodium-dependent serotonin transporter; test: Ratio of Ki value towards Serotonin transporter to that of dopamine transporter
In short: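 Rat [3H]uptake into crude synaptosomes in modified Krebs phosphate buffer, pH 7.4, with dextrose, ascorbic acid and 10 μM pargyline, 3 min at 30 °C, filtered and scintillation counted. DA: male Sprague–Dawley striatum, 0.5 nM [3H]dopamine, 1 μM mazindol nonspecific. 5-HT: midbrain, 5 nM [3H]serotonin, 1 μM citalopram nonspecific. Ki by Cheng–Prusoff; 5-HT Ki/DA Ki; 3–4 experiments in triplicate.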

T1 sequence (P23977 whole entry): as the sequence (P23977 whole entry, looked up) above

Which results are given for `COC(=O)C1C(c2ccc(Cl)cc2)CC2CCC1N2C` (configuration not stated)?
Ki [1]: 0.00368 µM; Ki [2]: 0.005 µM

How did the IC50 [3] turn out when `CNC(=O)C1C(OC(=O)c2ccccc2)CC2CCC1N2C` (configuration not stated) was run?
The IC50 was 2.42 µM.

And the IC50 [4]?
The IC50 was 4.21 µM.

And the IC50 [5]?
The IC50 was 44.8 µM.

And the Ratio [6]?
Its Ratio is 1.7.

What about the Ratio [7] of the same molecule?
Its Ratio is 18.

With `COC(=O)C1C(c2ccc(I)cc2)CC2CCC1N2C` (configuration not stated) as the molecule, how does the IC50 [3] read?
Its IC50 is 0.00126 µM.

And the Ki [8]?
The Ki was 0.00751 µM.

What about the IC50 [4] of the same molecule?
The IC50 was 0.036 µM.

What about the Ratio [6] of the same molecule?
Its Ratio is 29.

What about the Ratio [9] of the same molecule?
The Ratio was 3.3.

And the Ki [1]?
The Ki was 0.00196 µM.

And the Ki [2]?
The Ki was 0.00174 µM.

How did the IC50 [3] turn out when `CN1C2CCC1C(C(=O)OC1CC1)C(c1ccc(I)cc1)C2` (configuration not stated) was run?
Its IC50 is 0.00061 µM.

And the IC50 [4]?
The IC50 was 0.102 µM.

And the Ratio [6]?
Its Ratio is 167.

What about the Ratio [7] of the same molecule?
Its Ratio is 25.

With `CN1C2CCC1C(C(N)=O)C(OC(=O)c1ccccc1)C2` (configuration not stated) as the molecule, how does the IC50 [3] read?
Its IC50 is 0.753 µM.

And the IC50 [4]?
The IC50 was 3.98 µM.

And the IC50 [5]?
Its IC50 is 13.7 µM.

And the Ratio [6]?
The Ratio was 5.3.

And the Ratio [7]?
The Ratio was 18.

With `CN1C2CCC1C(C(=O)OC/C=C/c1ccccc1)C(OC(=O)c1ccccc1)C2` (configuration not stated) as the molecule, how does the IC50 [3] read?
Its IC50 is 0.371 µM.

And the IC50 [4]?
Its IC50 is 68.9 µM.

What about the IC50 [5] of the same molecule?
Its IC50 is 0.368 µM.

What about the Ratio [6] of the same molecule?
The Ratio was 186.

And the Ratio [7]?
The Ratio was 1.

With `CC(C)OC(=O)C1C(c2ccc(Cl)cc2)CC2CCC1N2C` (configuration not stated) as the molecule, how does the IC50 [3] read?
Its IC50 is 0.0014 µM.

What about the Ki [8] of the same molecule?
Its Ki is 0.25 µM.

And the IC50 [4]?
The IC50 was 0.778 µM.

What about the Ratio [6] of the same molecule?
Its Ratio is 556.

What about the Ratio [9] of the same molecule?
Its Ratio is 1000.

And the Ki [1]?
The Ki was 0.00604 µM.

What about the Ki [2] of the same molecule?
The Ki was 0.129 µM.

For `Cc1ccc(C2CC3CCC(C2C(=O)OC(C)C)N3C)cc1` (configuration not stated), which IC50 [3] is on record?
Its IC50 is 0.00645 µM.

What about the Ki [8] of the same molecule?
Its Ki is 0.0734 µM.

What about the IC50 [4] of the same molecule?
Its IC50 is 1.93 µM.

What about the Ratio [6] of the same molecule?
The Ratio was 299.

What about the Ratio [9] of the same molecule?
The Ratio was 59.9.

And the Ki [1]?
The Ki was 0.0153 µM.

And the Ratio [7]?
The Ratio was 944.

`CN1C2CCC1C(C(=O)NCO)C(c1ccc(Cl)cc1)C2` (configuration not stated) was tested. Which IC50 [3] did it give?
The IC50 was 0.00205 µM.

And the IC50 [4]?
Its IC50 is 0.144 µM.

What about the Ratio [6] of the same molecule?
Its Ratio is 47.

What about the Ratio [7] of the same molecule?
The Ratio was 48.

How did the IC50 [3] turn out when `CN1C2CCC1C(C(=O)Oc1ccccc1)C(c1ccc(I)cc1)C2` (configuration not stated) was run?
The IC50 was 0.0015 µM.

And the Ki [8]?
Its Ki is 0.0327 µM.

What about the IC50 [4] of the same molecule?
The IC50 was 3.79 µM.

And the IC50 [5]?
Its IC50 is 0.184 µM.

What about the Ratio [6] of the same molecule?
Its Ratio is 2580.

What about the Ratio [9] of the same molecule?
Its Ratio is 123.

And the Ki [1]?
Its Ki is 0.00685 µM.

What about the Ki [2] of the same molecule?
The Ki was 0.0516 µM.

With `CC(C)OC(=O)C1C(c2ccc(I)cc2)CC2CCC1N2C` (configuration not stated) as the molecule, how does the IC50 [3] read?
Its IC50 is 0.00043 µM.

And the Ki [8]?
Its Ki is 0.0412 µM.

And the IC50 [4]?
Its IC50 is 0.285 µM.

What about the IC50 [5] of the same molecule?
The IC50 was 0.0668 µM.

And the Ki [10]?
The Ki was 0.0125 µM.

And the Ratio [6]?
The Ratio was 662.

And the Ki [1]?
Its Ki is 0.00279 µM.

And the Ratio [7]?
The Ratio was 155.

Which results are given for `Cc1ccc(C2CC3CCC(C2C(=O)Oc2ccccc2)N3C)cc1` (configuration not stated)?
IC50 [3]: 0.00326 µM; Ki [8]: 0.278 µM; IC50 [4]: 5.83 µM; Ratio [6]: 1790; Ratio [9]: 7410; Ki [1]: 0.00913 µM; Ki [2]: 1.54 µM

Which Ki [8] does the source give for `COC(=O)[C@H]1[C@@H](c2ccc(F)cc2)C[C@H]2CC[C@H]1N2C` here?
Its Ki is 0.0386 µM.

What about the IC50 [5] of the same molecule?
Its IC50 is 0.692 µM.

What about the Ki [2] of the same molecule?
The Ki was 0.101 µM.

For `CN1C2CCC1C(C(N)=O)C(c1ccc(Cl)cc1)C2` (configuration not stated), which IC50 [3] is on record?
The IC50 was 0.0115 µM.

And the IC50 [4]?
The IC50 was 4.27 µM.

What about the IC50 [5] of the same molecule?
Its IC50 is 1.62 µM.

What about the Ratio [6] of the same molecule?
The Ratio was 371.

And the Ratio [7]?
The Ratio was 141.

`Cc1ccc(C2CC3CCC(C2C(N)=O)N3C)cc1` (configuration not stated) was tested. Which IC50 [3] did it give?
Its IC50 is 0.0418 µM.

What about the IC50 [4] of the same molecule?
Its IC50 is 4.4 µM.

What about the IC50 [5] of the same molecule?
The IC50 was 6.37 µM.

What about the Ratio [6] of the same molecule?
Its Ratio is 105.

What about the Ratio [7] of the same molecule?
The Ratio was 152.

How did the Ki [8] turn out when `CN1C2CCC1C(C(=O)Oc1ccccc1)C(c1ccc(Cl)cc1)C2` (configuration not stated) was run?
Its Ki is 0.242 µM.

What about the Ratio [6] of the same molecule?
The Ratio was 1490.

What about the Ratio [9] of the same molecule?
Its Ratio is 1180.

And the Ki [1]?
Its Ki is 0.00525 µM.

And the Ki [2]?
Its Ki is 0.391 µM.
